Target: T1, Alpha-1A adrenergic receptor (Rattus norvegicus, UniProt P43140)
T1 sequence (P43140 whole entry): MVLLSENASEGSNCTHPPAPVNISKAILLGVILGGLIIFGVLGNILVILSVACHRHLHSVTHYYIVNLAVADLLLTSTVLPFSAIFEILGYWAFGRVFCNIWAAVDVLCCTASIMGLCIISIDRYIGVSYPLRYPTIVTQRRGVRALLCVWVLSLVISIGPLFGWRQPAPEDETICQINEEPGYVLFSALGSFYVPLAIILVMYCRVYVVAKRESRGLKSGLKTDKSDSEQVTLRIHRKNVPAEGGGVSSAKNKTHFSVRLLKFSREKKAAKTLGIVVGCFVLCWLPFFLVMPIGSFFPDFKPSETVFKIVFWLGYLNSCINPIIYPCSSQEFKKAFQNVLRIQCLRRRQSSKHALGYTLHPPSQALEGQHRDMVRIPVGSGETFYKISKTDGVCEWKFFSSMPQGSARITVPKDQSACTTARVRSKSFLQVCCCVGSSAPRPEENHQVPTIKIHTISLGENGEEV
Assay: Antagonist activity at Sprague-Dawley rat prostatic vas deferens adrenergic alpha-1A receptor after 20 mins
Conditions: read-out: pA2 (converted)
Procedure, shortened: (§1)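 Isolated rat tissues (prostatic vas deferens, spleen, thoracic aorta) contracted with cumulative norepinephrine; concentration-response curves recorded in presence of increasing antagonist concentrations, antagonism read as rightward curve shift. Mean ± SEM of five to eight separate experiments.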

Point of comparison: `COc1ccccc1N1CCN(CCCNC(=O)Cc2c[nH]c3ccccc23)CC1`, Kb 7.94 nM. Against it:
- COc1ccccc1N1CCN(CCCNC(=O)c2cc3cccc([N+](=O)[O-])c3[nH]2)CC1 — 7.4-fold higher, 58.9 nM
- COc1ccc2[nH]c(C(=O)NCCCN3CCN(c4ccccc4OC)CC3)cc2c1 — 9.8-fold higher, 77.6 nM
- COc1ccccc1N1CCN(CCCNC(=O)c2cc3cc(O)ccc3[nH]2)CC1 — 6.9-fold higher, 55 nM
- COc1ccccc1N1CCN(CC(O)COc2cccc3ccccc23)CC1 (stereo not drawn) [NAFTOPIDIL] — 4.2-fold higher, 33.1 nM

Target: T2, Alpha-1B adrenergic receptor (Rattus norvegicus, UniProt P15823)
T2 sequence (P15823 whole entry): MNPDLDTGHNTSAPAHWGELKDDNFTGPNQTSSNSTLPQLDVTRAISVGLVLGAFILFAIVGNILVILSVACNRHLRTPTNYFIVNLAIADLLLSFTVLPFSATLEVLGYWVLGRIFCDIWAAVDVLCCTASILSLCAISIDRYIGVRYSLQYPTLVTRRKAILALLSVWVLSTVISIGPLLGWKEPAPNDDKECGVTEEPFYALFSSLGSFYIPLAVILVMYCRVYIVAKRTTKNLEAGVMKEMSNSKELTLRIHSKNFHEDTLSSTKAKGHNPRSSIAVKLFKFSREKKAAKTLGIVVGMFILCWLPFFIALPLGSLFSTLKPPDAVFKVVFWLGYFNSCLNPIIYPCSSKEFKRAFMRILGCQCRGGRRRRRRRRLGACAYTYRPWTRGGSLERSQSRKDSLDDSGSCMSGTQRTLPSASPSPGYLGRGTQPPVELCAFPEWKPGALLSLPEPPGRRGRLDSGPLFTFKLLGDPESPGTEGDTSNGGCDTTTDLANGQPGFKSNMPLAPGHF
Assay: Antagonist activity at Sprague-Dawley rat spleen adrenergic alpha-1B receptor after 20 mins
Conditions: read-out: pA2 (converted)
Procedure, shortened: as §1

Point of comparison: `COc1ccccc1N1CCN(CCCNC(=O)c2cc3cccc([N+](=O)[O-])c3[nH]2)CC1`, Kb 646 nM. Against it:
- COc1ccc2[nH]c(C(=O)NCCCN3CCN(c4ccccc4OC)CC3)cc2c1 — 2.2-fold higher, 1450 nM
- COc1ccccc1N1CCN(CCCNC(=O)Cc2c[nH]c3ccccc23)CC1 — within 1.5-fold, 513 nM
- COc1cc2nc(N3CCN(C(=O)C4CCCO4)CC3)nc(N)c2cc1OC (stereo not drawn) [TERAZOSIN] — 250-fold lower, 2.57 nM
- COc1ccccc1N1CCN(CCCNC(=O)c2cc3cc(O)ccc3[nH]2)CC1 — 4.2-fold lower, 155 nM
- COc1ccccc1N1CCN(CC(O)COc2cccc3ccccc23)CC1 (stereo not drawn) [NAFTOPIDIL] — 3.6-fold lower, 178 nM

Target: T3, Alpha-1D adrenergic receptor (Rattus norvegicus, UniProt P23944)
T3 sequence (P23944 whole entry): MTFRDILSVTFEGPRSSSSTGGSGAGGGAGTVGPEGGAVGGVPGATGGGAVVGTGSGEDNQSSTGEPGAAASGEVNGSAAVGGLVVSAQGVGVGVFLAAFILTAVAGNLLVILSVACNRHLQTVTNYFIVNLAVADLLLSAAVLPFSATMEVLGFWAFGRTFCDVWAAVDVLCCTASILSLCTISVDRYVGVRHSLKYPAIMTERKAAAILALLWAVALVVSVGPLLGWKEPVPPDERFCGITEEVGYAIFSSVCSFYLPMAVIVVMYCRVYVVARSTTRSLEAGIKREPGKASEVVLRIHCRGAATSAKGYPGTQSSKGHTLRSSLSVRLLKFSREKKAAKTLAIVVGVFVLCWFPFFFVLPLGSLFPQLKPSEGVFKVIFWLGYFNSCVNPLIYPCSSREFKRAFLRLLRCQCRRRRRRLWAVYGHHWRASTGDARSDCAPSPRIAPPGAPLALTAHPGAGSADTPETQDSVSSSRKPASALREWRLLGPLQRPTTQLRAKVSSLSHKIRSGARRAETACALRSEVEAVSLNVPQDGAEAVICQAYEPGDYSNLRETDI
Assay: Antagonist activity at Sprague-Dawley rat thoracic aorta adrenergic alpha-1D receptor after 20 mins
Conditions: read-out: pA2 (converted)
Procedure, shortened: as §1

Point of comparison: `COc1ccccc1N1CCN(CCCNC(=O)Cc2c[nH]c3ccccc23)CC1`, Kb 5.25 nM. Against it:
- COc1ccccc1N1CCN(CCCNC(=O)c2cc3cccc([N+](=O)[O-])c3[nH]2)CC1 — 5.4-fold higher, 28.2 nM
- COc1ccc2[nH]c(C(=O)NCCCN3CCN(c4ccccc4OC)CC3)cc2c1 — 11-fold higher, 58.9 nM
- COc1cc2nc(N3CCN(C(=O)C4CCCO4)CC3)nc(N)c2cc1OC (stereo not drawn) [TERAZOSIN] — 3.5-fold lower, 1.48 nM
- COc1ccccc1N1CCN(CCCNC(=O)c2cc3cc(O)ccc3[nH]2)CC1 — 5.1-fold higher, 26.9 nM
- COc1ccccc1N1CCN(CC(O)COc2cccc3ccccc23)CC1 (stereo not drawn) [NAFTOPIDIL] — 2.2-fold higher, 11.7 nM

Organism: Rattus norvegicus
Assay: Selectivity ratio for Sprague-Dawley rat thoracic aorta adrenergic alpha-1D receptor to Sprague-Dawley rat spleen adrenergic alpha-1B receptor
Assay type: tissue-based
Conditions: not given

Point of comparison: `COc1ccccc1N1CCN(CCCNC(=O)c2cc3cccc([N+](=O)[O-])c3[nH]2)CC1`, Ratio 22.9. Against it:
- COc1ccc2[nH]c(C(=O)NCCCN3CCN(c4ccccc4OC)CC3)cc2c1 — higher, 24.5
- COc1ccccc1N1CCN(CCCNC(=O)Cc2c[nH]c3ccccc23)CC1 — higher, 97.7
- COc1ccccc1N1CCN(CCCNC(=O)c2cc3cc(O)ccc3[nH]2)CC1 — lower, 5.6
- COc1ccccc1N1CCN(CC(O)COc2cccc3ccccc23)CC1 (stereo not drawn) [NAFTOPIDIL] — lower, 15.1

Tested on: not listed separately
Assay: Cytotoxicity against human PC3 cells after 48 hrs by WST-8 assay
Assay type: functional, cell-based
Conditions: PC-3, 48 h

`COc1cc2nc(N3CCN(C(=O)C4COc5ccccc5O4)CC3)nc(N)c2cc1OC` (stereo not drawn) [DOXAZOSIN] and `COc1ccccc1N1CCN(CC(O)COc2cccc3ccccc23)CC1` (stereo not drawn) [NAFTOPIDIL] cannot be ordered by IC50: greater than 50000 nM for the first, greater than 50000 nM for the second.

Tested on: DU-145
Assay: Cytotoxicity against human DU145 cells after 48 hrs by WST-8 assay
Assay type: functional, cell-based
Conditions: DU-145, 48 h

For `COc1ccccc1N1CCN(CC(O)COc2cccc3ccccc23)CC1` (stereo not drawn) [NAFTOPIDIL], the IC50 was greater than 50000 nM.

Tested on: LNCaP
Assay: Cytotoxicity against human LNCAP cells after 48 hrs by WST-8 assay
Assay type: functional, cell-based
Conditions: not given

Work on `COc1ccccc1N1CCN(CC(O)COc2cccc3ccccc23)CC1` (stereo not drawn) [NAFTOPIDIL] yielded an IC50 greater than 50000 nM.

Tested on: not listed separately
Assay: Cytotoxicity against human PC3 cells
Assay type: functional, cell-based
Conditions: PC-3

With `COc1ccccc1N1CCN(CC(O)COc2cccc3ccccc23)CC1` (stereo not drawn) [NAFTOPIDIL] the IC50 was 33200 nM.

Tested on: DU-145
Assay: Cytotoxicity against human DU145 cells
Assay type: functional, cell-based
Conditions: not given

For `COc1ccccc1N1CCN(CC(O)COc2cccc3ccccc23)CC1` (stereo not drawn) [NAFTOPIDIL], the IC50 was 22200 nM.

Organism: Rattus norvegicus
Assay: Selectivity ratio for Sprague-Dawley rat prostatic vas deferens adrenergic alpha-1A receptor to Sprague-Dawley rat spleen adrenergic alpha-1B receptor
Conditions: not given

Point of comparison: `COc1ccccc1N1CCN(CCCNC(=O)Cc2c[nH]c3ccccc23)CC1`, Ratio 64.6. Against it:
- COc1ccccc1N1CCN(CCCNC(=O)c2cc3cccc([N+](=O)[O-])c3[nH]2)CC1 — lower, 11
- COc1ccc2[nH]c(C(=O)NCCCN3CCN(c4ccccc4OC)CC3)cc2c1 — lower, 18.6
- COc1ccccc1N1CCN(CCCNC(=O)c2cc3cc(O)ccc3[nH]2)CC1 — lower, 2.8
- COc1ccccc1N1CCN(CC(O)COc2cccc3ccccc23)CC1 (stereo not drawn) [NAFTOPIDIL] — lower, 5.4

Organism: Rattus norvegicus
Assay: Selectivity ratio for Sprague-Dawley rat thoracic aorta adrenergic alpha-1D receptor to Sprague-Dawley rat prostatic vas deferens adrenergic alpha-1A receptor
Conditions: not given

Point of comparison: `COc1ccccc1N1CCN(CC(O)COc2cccc3ccccc23)CC1` (stereo not drawn) [NAFTOPIDIL], Ratio 2.8. Against it:
- COc1ccccc1N1CCN(CCCNC(=O)c2cc3cccc([N+](=O)[O-])c3[nH]2)CC1 — lower, 2.1
- COc1ccc2[nH]c(C(=O)NCCCN3CCN(c4ccccc4OC)CC3)cc2c1 — lower, 1.3
- COc1ccccc1N1CCN(CCCNC(=O)Cc2c[nH]c3ccccc23)CC1 — lower, 1.5
- COc1ccccc1N1CCN(CCCNC(=O)c2cc3cc(O)ccc3[nH]2)CC1 — lower, 2

From ChEMBL document CHEMBL3414528, “Novel naftopidil-related derivatives and their biological effects as alpha1-adrenoceptors antagonists and antiproliferative agents” (Eur J Med Chem, 2015)
